Screening data (PubChem BioAssay)
An excerpt weighted towards active compounds, which were near 4.1% of everything screened.
TbMetRS inhib = T. brucei MetRS inhibitors, primary screen, biochemical, luminescence. methionyl-tRNA synthetase (Trypanosoma brucei brucei). purified T. brucei MetRS, ATP depletion, Kinase-Glo luminescence. inhibition, % at 11.9 µM. actives 0.4% (n = 360,000). AID 624268, 2012;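 active = inhibition above a per-plate cutoff of the control wells' mean inhibition plus 3 SD, cut at about 5.5% in these data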
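Measured by: Kinase-Glo luciferase luminescence reporting remaining unconsumed ATP. Material: purified T. brucei MetRS enzyme. Doses: 11.9 µM compound single dose, 0.9% DMSO. Medium: HEPES buffer containing pyrophosphatase, BSA, spermine, DTT. Times: 15 min preincubation, 2 h reaction, all 25 °C. Reagent: methionine, ATP and bulk E. coli tRNA.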
SMARCA2 activ = SMARCA2 (BRM) function activators, primary screen, cell-based, luminescence, high throughput. AID 652017, 2013. MG213 cells, MMTV-luciferase reporter, dexamethasone, overnight. activation, % at 9.1 µM. actives 1% (n = 370,000); in the data active = activation above about 7.8%
AHR act = AHR activators, primary screen, cell-based, luminescence, luciferase reporter, human. AID 2796, 2010. activation, % at 5 µM. actives 2.5% (n = 320,000). AHR-responsive luciferase reporter cells; in the data active = activation above about 47%
TAG inh = inhibitors of triacylglycerol accumulation, primary screen, cell-based, uHTS, fluorescence, H9c2. H9c2 cells, Nile Red lipid (TAG) fluorescence; cells loaded with 200 µM oleic acid. inhibition, % at 12.5 µM. actives 0.66% (n = 230,000). AID 651582, 2012;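 active = pattern-corrected inhibition of lipid staining of at least 50% with the nuclear-stain viability signal not falling by more than 50%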
Efflux pump inh = inhibitors of Candida efflux pumps in yeast, primary screen, S. cerevisiae, Nile Red, multiplex; AID 485275, 2010; actives 0.44% (n = 330,000); inhibition, % at 10 µM; S. cerevisiae Candida pump triplex;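 active = plate passing quality check with inhibition over a set limit, or well fluorescence over plate mean plus 4 SD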;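 also: Nile Red retained in pooled yeast measured as flow cytometry median fluorescence; higher means more Nile Red kept so more efflux inhibition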
AHR act cf = AHR activators, confirmation, cell-based, luminescence, luciferase reporter, human; shares compounds with AHR act; activation, % at 9 µM; AID 2845, 2010; actives 87% (n = 2,300); human cells, AHR-responsive luciferase reporter; in the data active = activation above about 49%;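 also: HepG2 hepatoma cells carrying a DRE-driven firefly luciferase reporter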
PXR counter = human PXR activators, counter-screen for AHR activator project, cell-based, luciferase luminescence; shares compounds with AHR act; cell-based PXR reporter; activation, % at 11.6 µM; actives 88% (n = 2,300); AID 434939, 2010; in the data active = activation above about 11%;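 also: human hepatoma DPX-2 cells expressing full-length human PXR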
Target sequence (O75469 whole entry, looked up): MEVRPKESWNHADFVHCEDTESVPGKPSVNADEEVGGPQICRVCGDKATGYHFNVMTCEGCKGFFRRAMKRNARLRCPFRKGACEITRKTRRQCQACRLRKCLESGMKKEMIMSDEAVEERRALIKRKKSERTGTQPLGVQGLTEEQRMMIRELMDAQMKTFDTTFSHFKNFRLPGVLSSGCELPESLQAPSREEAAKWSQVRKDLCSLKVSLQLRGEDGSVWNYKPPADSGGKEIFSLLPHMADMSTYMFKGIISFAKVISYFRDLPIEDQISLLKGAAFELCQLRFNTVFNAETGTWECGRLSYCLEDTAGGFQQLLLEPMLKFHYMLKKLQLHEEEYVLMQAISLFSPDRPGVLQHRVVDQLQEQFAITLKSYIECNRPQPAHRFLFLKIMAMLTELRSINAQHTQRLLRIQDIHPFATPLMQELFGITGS
Large screens that a line does not name were inactive (follow-up assays come after a bar, where shown).

O=C(CSc1nc2cc(Cl)ccc2s1)NCc1ccc2c(c1)OCO2	AHR act 108.4 (no result: TAG inh) | AHR act cf 81.8 | PXR counter 33.6
CC(C)c1ccc(NC(=S)NCCc2c[nH]c3ccccc23)cc1	none (no result: TAG inh)
Cc1ccc(-n2c(O)cnc2Nc2nc(C)cc(C)n2)cc1	none (no result: TAG inh)
COc1cccc(-c2noc(-c3cccnc3)n2)c1	AHR act 85 | AHR act cf 134 | PXR counter inactive
O=C(O)c1ccc(N/N=C/c2ccncc2)cc1	none (no result: TAG inh)
COc1ccc2c(c1)CN1CN(C3CCCC3)S(=O)(=O)CC21 (stereo unspecified)	none (no result: TbMetRS inhib, AHR act, TAG inh, Efflux pump inh)
COc1ccc(-c2noc(-c3ccc(Br)o3)n2)cc1	AHR act 79 | AHR act cf 107 | PXR counter 17
C=CCNC(=O)CN(C(=O)c1ccncn1)c1cccc(Br)c1	none (no result: TbMetRS inhib, AHR act, TAG inh, Efflux pump inh)
Cn1cc(C(=O)Nc2ccc(Cl)cc2)c(C(F)(F)F)n1	AHR act 107 (no result: TAG inh) | AHR act cf 101 | PXR counter 27
COc1ccc(Nc2nc(C)cc(C)c2C#N)c(OC)c1	none
C=CCn1cnc2c(nnn2-c2cc(C)cc(C)c2)c1=O	none
COc1ccc(CN(CCN2CCOCC2)C(=O)c2ccccc2C)cc1OC	none (no result: TbMetRS inhib, AHR act, TAG inh, Efflux pump inh)
N/C(=N\OC(=O)c1ccccc1[N+](=O)[O-])c1cccnc1	AHR act 138.4 | AHR act cf 75.5 | PXR counter 28.9
COc1cccc(/C=N/Nc2ncnc3scc(-c4ccccc4)c23)c1OC	AHR act 52.6 (no result: TAG inh)
CCn1c2ccccc2c2cc(NC(=O)CSc3nnnn3-c3ccccc3)ccc21	AHR act 82 | AHR act cf 133 | PXR counter active
COc1cc(NC(=S)Nc2cccnc2)cc(OC)c1	AHR act 116 | AHR act cf 65 | PXR counter 23
COc1ccc(-c2nc(-c3cccnc3)no2)cc1OC	none
O=C(NCCc1c[nH]c2ccccc12)OCc1cn(Cc2c(F)cccc2F)nn1	none (no result: TbMetRS inhib, AHR act, TAG inh, Efflux pump inh)
CCOC(=O)[C@@]12CCC3=C1N(CCC3)C(=O)[C@H](CC(=O)NCc1ccccc1)C2	none (no result: TbMetRS inhib, AHR act, TAG inh, Efflux pump inh)
COC(=O)c1ccc2c(C3(c4c[nH]c5ccccc45)CCN(C(=O)OC(C)(C)C)CC3)c[nH]c2c1	none (no result: TbMetRS inhib, AHR act, TAG inh, Efflux pump inh)
Cc1[nH]c2ccccc2c1/C=N/NC(=O)c1cccc(F)c1	none
Cc1cc(C)cc(OCC(=O)NCc2nc(-c3ccccc3)no2)c1	none (no result: TAG inh)
CCOC(=O)N1CCN(C(=O)C[C@H]2C(=O)N(Cc3ccc(OC)cc3)C3=CCCCC[C@@]32C(=O)OC)CC1	none (no result: TbMetRS inhib, AHR act, TAG inh, Efflux pump inh)
COc1ccc(Cl)cc1C(=O)NNC(=O)c1[nH]c(C)c(C(C)=O)c1C	AHR act 81 | AHR act cf 96 | PXR counter 50
Cc1nnc(SCC(=O)NCc2ccc3c(c2)OCO3)s1	none (no result: TAG inh)
C[C@]12Cc3ccccc3C1CC1=N[C@@H](c3ccc(C(F)(F)F)cc3)O[C@@]13C[C@@H]2C(=O)N3C1CCN(Cc2ccccc2)CC1 (stereo partly specified)	none (no result: TbMetRS inhib, AHR act, TAG inh, Efflux pump inh)
Nc1cccc(Nc2ncnc3ccccc23)c1	AHR act 152 | AHR act cf 65
O=C(NCCN1C(=O)C2C3C=CC(C3)C2C1=O)N1CCCCC1 (stereo unspecified)	AHR act 91.9 | AHR act cf inactive | PXR counter 21.1
COc1cccc(-n2c(SCC(=O)NCCC3=CCCCC3)nc3n[nH]c(C)c3c2=N)c1	AHR act 82.3 (no result: TbMetRS inhib, TAG inh) | AHR act cf 91.0 | PXR counter 160.8
CN1/C(=C/C(=O)C2CCC2)Sc2ccccc21	AHR act 138.0 (no result: TAG inh) | AHR act cf 137.6 | PXR counter 22.6
O=C(C[n+]1cc2ccccc2c2ccccc21)c1ccccc1	AHR act 87.1 | AHR act cf 93.3 | PXR counter 55.3
CCc1ccc(NC(=O)Cc2cn(C)c3ccccc23)cc1	none
CC1CCc2sc(C(=O)N=Nc3c(O)[nH]c4ccccc34)cc2C1 (stereo unspecified)	AHR act 84 (no result: TbMetRS inhib, SMARCA2 activ, TAG inh) | AHR act cf 103 | PXR counter inactive
NC(=O)c1c(NC(=O)c2ccccc2)sc2c1CCC2	AHR act 125 | AHR act cf 146 | PXR counter 24
Nn1c(-c2ccc(F)cc2)nc2ccccc2c1=O	none (no result: TAG inh)
Cc1ccc2cc3c(NC(=O)CC(C)C)nn(C)c3nc2c1	AHR act 103.0 (no result: TAG inh) | AHR act cf 72.5
C#CCNC(=O)C[C@H]1C[C@@]2(C(=O)OC)C(=C[C@H](COCc3ccccc3)O[C@@H]2C)N(Cc2ccco2)C1=O	none (no result: TbMetRS inhib, AHR act, TAG inh, Efflux pump inh)
S=c1[nH]c(-c2ccccc2)cn1/N=C/c1ccncc1	AHR act 88.5 | AHR act cf 134.6 | PXR counter inactive
CCc1cc(C(=O)N/N=C/c2c(C)[nH]c3ccccc23)cs1	AHR act 99 (no result: TAG inh) | AHR act cf 83 | PXR counter 28
O=C(CCn1nnc2ccccc21)N1CCN(c2ccc(F)cc2)CC1	none (no result: TbMetRS inhib, AHR act, TAG inh, Efflux pump inh)
O=C(N/N=C/c1c[nH]c2ccccc12)c1cc(-c2cccc3ccccc23)n[nH]1	AHR act 92 | AHR act cf inactive | PXR counter inactive
O=C(CSc1nc2ncc(Br)cc2[nH]1)c1cccc([N+](=O)[O-])c1	AHR act 92 (no result: TAG inh) | AHR act cf 67 | PXR counter 98
CCc1cccc(NC(=O)Cc2cn(C)c3ccccc23)c1	AHR act 104.5 | AHR act cf inactive | PXR counter 82.7
O=C1c2ccccc2C(=O)c2c1ncn2-c1ccccc1	AHR act 87.2 (no result: TAG inh) | AHR act cf 129.7 | PXR counter 32.6
O=C1c2cc(F)ccc2-n2c1nc1ccccc1c2=O	AHR act 100.2 (no result: TAG inh) | AHR act cf inactive | PXR counter inactive
Nc1nc(NCCCN2CCOCC2)nc(Nc2ccc(Cl)cc2)c1[N+](=O)[O-]	AHR act 74
COC(=O)N/N=C/c1ccccc1Cl	none
Cc1ccc(-c2nnc(SCC(=O)Nc3ccc(F)cc3F)n2Cc2ccco2)cc1	none (no result: TbMetRS inhib, AHR act, TAG inh, Efflux pump inh)
O=C1CC(c2ccccc2)CC(O)=C1C=Nc1ccc(O)cc1 (stereo unspecified)	AHR act 82.8 | AHR act cf 67.4 | PXR counter 14.3
